High-throughput results as filed in PubChem BioAssay.
MrgX1 antagonist – blocks BAM8-22 activation of human MrgX1 receptor | MRGX1-HEK293 calcium flux, Fluo-4, BAM8-22 antagonism; stronger effect = lower value | actives 1.3% (n = 310,000) | AID 588676 | Q96LB2 | B-score at 10 µM;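 active = calcium-response B-score plate-corrected more than 3 library SD below zero, starting fluorescence within 5 deviations, no agonist response on first addition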;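 note: peak minus trough fluorescence over baseline after final BAM8-22 challenge near maximal dose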
Target sequence (Q96LB2 whole entry, looked up): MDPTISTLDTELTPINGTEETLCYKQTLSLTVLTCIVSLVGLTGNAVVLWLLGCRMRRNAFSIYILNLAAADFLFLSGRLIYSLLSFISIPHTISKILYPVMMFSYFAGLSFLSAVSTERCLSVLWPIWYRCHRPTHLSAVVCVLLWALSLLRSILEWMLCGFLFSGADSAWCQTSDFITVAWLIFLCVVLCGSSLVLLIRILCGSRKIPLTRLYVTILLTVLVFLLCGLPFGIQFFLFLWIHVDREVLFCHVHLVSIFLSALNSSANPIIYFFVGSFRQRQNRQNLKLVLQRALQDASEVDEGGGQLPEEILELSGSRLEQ
RGS4 pot – RGS4 potentiation or activation | B-score at 10 µM | actives 0.92% (n = 310,000) | HEK293 M3R/inducible RGS4, carbachol calcium flux Fluo4; stronger effect = lower value | AID 463111;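 active = B-score of the integrated calcium signal more than 4 SD below the library mean, with starting fluorescence not abnormally high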;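 note: negative B-score means reduced calcium response which marks RGS4 activation or potentiation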
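System: HEK293 FlpIn-TREx cells, stable M3R, doxycycline-inducible RGS4. Timing: overnight RGS4 induction, 30 min dye load 37 °C, 20 min compound RT. Also added: carbachol, ECmax concentration. Measured by: Fluo4 fluorescence kinetic imaging of calcium. Evaluation: integrated calcium ratio converted to B score.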
MrgX1 agonist – human MrgX1 receptor agonism, primary screen | B-score at 10 µM | AID 588627 | MrgX1-HEK293 cells, Fluo-4 calcium fluorescence, agonist mode; stronger effect = higher value | actives 0.44% (n = 310,000);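 active = calcium response B-score plate-corrected fluorescence ratio at least 3 library SD, with starting fluorescence B-score inside 5 SD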
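System: HEK293 cells stably expressing human MrgX1 receptor; Dosing: test compound in the initial addition of three; Schedule: overnight plating, then 30 min 37 °C plus 30 min room-temperature dye loading; Detection: kinetic calcium dye fluorescence, Fluo-4 NW; Controls: per-plate positive and negative controls for Z′ factor.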
RGS4 inh – human RGS4 inhibition; P49798; HEK293 M3R/RGS4 inducible, Fluo-4 calcium flux; stronger effect = higher value; triggered by carbachol at its EC20; B-score at 10 µM; actives 0.45% (n = 310,000);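 active = B-score, a plate-corrected calcium signal, over three deviations above library mean, with baseline fluorescence within five deviations of library mean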;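 note: RGS4 expression induced by doxycycline in cells with stable M3 receptor; B-score is computed from the integrated fluorescence ratio over baseline after carbachol; higher B-score means a larger calcium signal and so more RGS4 inhibition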
Target sequence (P49798 whole entry, looked up): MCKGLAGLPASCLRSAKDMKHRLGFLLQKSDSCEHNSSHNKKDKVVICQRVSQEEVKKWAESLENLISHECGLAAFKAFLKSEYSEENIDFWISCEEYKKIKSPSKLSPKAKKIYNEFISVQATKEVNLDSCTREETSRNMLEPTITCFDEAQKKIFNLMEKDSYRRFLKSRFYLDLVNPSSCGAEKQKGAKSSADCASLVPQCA
MrgX1 PAM – human MrgX1 positive allosteric modulation, primary screen; Q96LB2; MrgX1-HEK293, Fluo-4 calcium flux, FDSS; stronger effect = higher value; B-score at 10 µM; actives 0.63% (n = 310,000); AID 588675;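 active = plate-corrected calcium response at least 3 library SD above typical, normal starting fluorescence, not activating the receptor alone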;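 note: compound read alongside a low EC10 to EC30 dose of BAM8-22 agonist; peak minus trough fluorescence over baseline measured at the second addition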
MrgX1 ant reconf – reconfirmed antagonist of human MrgX1 receptor signaling; AID 602420; MrgX1-HEK293, BAM8-22 calcium flux, Fluo-4; stronger effect = lower value; remaining BAM8-22 calcium response % of control (stronger effect = lower value), % at 10 µM; shares compounds with MrgX1 antagonist; actives 19% (n = 2,300);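 active = remaining agonist calcium response no higher than 100% minus 3 SD of agonist-only control wells, with starting fluorescence near control levels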;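 note: agonist BAM8-22 given at a near maximal EC90 to ECmax level; peak minus minimum fluorescence divided by baseline after agonist addition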
HEK293 Ca flux – counter-screen for MrgX1 antagonists: effect in parental HEK293 cells; shares compounds with MrgX1 antagonist; fluorescence ratio F(max-min)/F0 at 10 µM; actives 2% (n = 4,000); Fluo-4 calcium fluorescence, FDSS; AID 624111;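 active = duplicate-averaged calcium fluorescence ratio at least three times the standard deviation of buffer wells, a nonspecific response in parental cells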
HEK293 Ca counter – counter-screen for MrgX1 allosteric activators: effect in parental HEK293 cells; shares compounds with MrgX1 antagonist; parental HEK293 calcium flux, Fluo-4 fluorescence ratio; stronger effect = higher value; fluorescence ratio F(max-min)/F0 at 10 µM; actives 0.4% (n = 4,000);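 active = calcium fluorescence ratio, averaged over duplicates, at least 3 SD of the buffer-well ratio, meaning a nonspecific response in receptor-free cells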;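 note: untransfected parental HEK293 lacking MrgX1 used as counterscreen for MrgX1 allosteric activators; fluorescence change taken during the second addition on a kinetic imager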
HEK293 Ca cntr2 – activity in parental HEK293 cells lacking MrgX1 receptor; shares compounds with MrgX1 antagonist; Fluo-4 calcium fluorescence (FDSS); stronger effect = higher value; fluorescence ratio F(max-min)/F0 at 10 µM; actives 8.7% (n = 4,000); AID 624115;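 active = calcium fluorescence ratio at least three times the spread of buffer wells, meaning a non-specific response in parental cells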
Of the large screens only hits and unclear results are named; the others gave an inactive call (follow-up assays come after a bar, where shown). A selection: hits, their analogues and other compounds. The true share with any hit is near 3.5%.

CCN1CCN(Cc2c(C(=O)N/N=C(\C)c3ccc(Cl)cc3)nnn2-c2nonc2N)CC1	none
COc1cc(CNn2cn[nH]c2=S)ccc1OCC(=O)NC(C)(C)C	MrgX1 antagonist -4.6 | MrgX1 ant reconf inactive | HEK293 Ca flux inactive | HEK293 Ca counter inactive | HEK293 Ca cntr2 inactive
COCCNC(=O)C1CC2Cn3c(nc4cc5ccccc5cc43)C2N1C (stereo not drawn)	MrgX1 antagonist -5.3 | MrgX1 ant reconf inactive | HEK293 Ca flux inactive | HEK293 Ca counter inactive | HEK293 Ca cntr2 inactive
CCN1CCN(C(=O)c2cnn3c(C(F)F)cc(-c4ccc(C)cc4)nc23)CC1	MrgX1 antagonist -8.5 | MrgX1 ant reconf inactive | HEK293 Ca flux inactive | HEK293 Ca counter inactive | HEK293 Ca cntr2 inactive
Cc1nc(-c2ccc(S(=O)(=O)Nc3cccc(S(N)(=O)=O)c3)s2)cs1	none
Cc1ccc(N=Cc2cc3c(cc2O)OC(N)=C(C#N)C3c2ccccc2)cc1 (stereo not drawn)	MrgX1 antagonist -9.8 | MrgX1 ant reconf 80% | HEK293 Ca flux inactive | HEK293 Ca counter inactive | HEK293 Ca cntr2 inactive
O=C(Nc1ccc(F)cc1)Nc1cc(OCC(F)(F)F)cc(OCC(F)(F)F)c1	MrgX1 antagonist -6 | MrgX1 ant reconf 62% | HEK293 Ca flux inactive | HEK293 Ca counter inactive | HEK293 Ca cntr2 inactive
O=C(CC1CCCCC1)NC1CCCC1	none
CCC(=O)Nc1ccc(NC(=O)c2ccc3c(c2)OCO3)cc1	none
N#C/C(=C\c1ccc[nH]1)Sc1nc2ccccc2s1	none
COc1cc(C(=O)Oc2ccccc2)ccc1OCc1c(C)noc1C	MrgX1 antagonist -6 | MrgX1 ant reconf inactive | HEK293 Ca flux inactive | HEK293 Ca counter inactive | HEK293 Ca cntr2 inactive
CCN(CC)S(=O)(=O)c1ccc(NC(=O)Nc2cccc(C(F)(F)F)c2)cc1	MrgX1 antagonist -5.82 | MrgX1 ant reconf 64.4% | HEK293 Ca flux inactive | HEK293 Ca counter inactive | HEK293 Ca cntr2 inactive
Cc1sc2ncnc(NCCCO)c2c1C	none
COc1ccccc1C1CCN(Cc2ccccc2)CC1	none
CN1CCN(S(=O)(=O)c2cccc(C(=O)Nc3nc(-c4ccccc4)cs3)c2)CC1	none
Cc1cc(Nc2ccccc2)n(-c2ccc(C(=O)O)cc2)n1	MrgX1 antagonist -4.5 | MrgX1 ant reconf inactive | HEK293 Ca flux inactive | HEK293 Ca counter inactive | HEK293 Ca cntr2 inactive
COc1cc(C=O)ccc1OCCOCCOc1ccc(Cl)cc1	none
CC(C)C(CC(=O)NCc1ccco1)c1ccco1 (stereo not drawn)	none
CCN1C(=O)C(CC(=O)NCc2ccc(Cl)cc2)N(CC)C1=O (stereo not drawn)	MrgX1 antagonist -5.1 | MrgX1 ant reconf inactive | HEK293 Ca flux inactive | HEK293 Ca counter inactive | HEK293 Ca cntr2 inactive
C[C@@H]1C2CC(C/C2=N\NC(=O)c2ccncc2)C1(C)C (stereo partly drawn)	none
CC1CCN(C(=O)CSc2nc3[nH]ncc3c(=O)[nH]2)CC1	MrgX1 antagonist -6.4 | MrgX1 ant reconf inactive | HEK293 Ca flux inactive | HEK293 Ca counter inactive | HEK293 Ca cntr2 inactive
Cc1ccc(NS(=O)(=O)c2cccs2)nc1	none
COc1cc(Cl)c(CN2CCC(CO)(CCOc3ccccc3)CC2)cc1OC	none
Cc1cc(O)c(C(C)C)cc1NC(=O)c1ccccc1Cl	none
O=C(COc1ccccc1)Nc1cccc(-c2nc3cc4ccccc4cc3[nH]2)c1	MrgX1 antagonist -5.1 | MrgX1 ant reconf 78% | HEK293 Ca flux inactive | HEK293 Ca counter inactive | HEK293 Ca cntr2 inactive
